A short description of series [1]: Drug level in anesthetized Sprague-Dawley rat assessed end of infusion plasma concentration at 10 mg/kg after 90 mins. The class given is ADME, organism-based. Details: dose 10 mg/kg. Conditions: iv. A digest of the protocol: (§1)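 Inactin-anesthetized rats; femoral artery catheters for MAP, HR and blood sampling; femoral vein for dosing and saline; LV transducer catheter for LVP/dP/dt. PVR = MAP/PBF. After 30-min control period, vehicle (10% DMSO/PEG400, 1 mL/kg) or compound infused i.v. as three ascending doses, 3, 10, 30 mg/kg, each over 30 min. Changes versus time 0 baseline; mean of three animals.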

Series [2] deals with Rattus norvegicus. As to the kind of experiment: Hemodynamic effect in anesthetized Sprague-Dawley rat assessed as increase in cardiac contractility at 10 mg/kg after 90 mins. The class given is functional, Heart. A digest of the protocol: as §1
Series [3] relates to Rattus norvegicus. As to the kind of experiment: Hemodynamic effect in anesthetized Sprague-Dawley rat assessed as decrease in mean arterial pressure at 10 mg/kg after 90 mins. It counts as functional, Artery. Details: scale not given: the % may be the effect or the level left. A digest of the protocol:
as §1

The subject of series [4] is Rattus norvegicus. As to the kind of experiment: Hemodynamic effect in anesthetized Sprague-Dawley rat assessed as decrease in heart rate at 10 mg/kg after 90 mins. The class given is functional. Details: scale not given: the % may be the effect or the level left. A digest of the protocol: as §1
For series [5], the system named is Rattus norvegicus. In words: Hemodynamic effect in anesthetized Sprague-Dawley rat assessed as decrease in peripheral vascular resistance at 10 mg/kg after 90 mins. It counts as functional. Details: scale not given: the % may be the effect or the level left. A digest of the protocol: as §1
Series [6] concerns the target Mitogen-activated protein kinase 8 (Homo sapiens, UniProt P45983). As to the kind of experiment: Inhibition of JNK1.

Mitogen-activated protein kinase 8, sequence (P45983 whole entry): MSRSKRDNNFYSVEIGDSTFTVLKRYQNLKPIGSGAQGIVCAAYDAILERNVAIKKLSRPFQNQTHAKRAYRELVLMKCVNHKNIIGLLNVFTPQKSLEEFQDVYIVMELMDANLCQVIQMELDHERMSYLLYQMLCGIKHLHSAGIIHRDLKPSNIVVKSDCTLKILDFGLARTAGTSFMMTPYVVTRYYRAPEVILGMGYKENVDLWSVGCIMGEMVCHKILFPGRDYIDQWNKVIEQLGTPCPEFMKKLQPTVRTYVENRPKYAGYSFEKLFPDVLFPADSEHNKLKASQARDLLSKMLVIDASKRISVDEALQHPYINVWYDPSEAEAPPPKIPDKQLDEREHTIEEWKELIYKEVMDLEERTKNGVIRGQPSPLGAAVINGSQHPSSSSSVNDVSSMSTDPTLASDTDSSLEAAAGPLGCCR

With `CCOc1nc(C(=O)NCc2ccc(S(C)(=O)=O)cc2)cc(N)c1Cl`, the concentration at 1.5 h in series [1] was 14700 ng/mL. In addition, the Activity in series [2] is less than 15%; in series [3], 20%; in series [4] it was less than 15%; in series [5], 51%.
For the compound `CCOc1nc(C(=O)NCc2ccc([S+]([O-])c3ccccc3)cc2)cc(N)c1C#N` (stereo not drawn), the Activity in series [2] and in series [3] was 24% each time. In addition, the IC50 (in general, the midpoint of a concentration-inhibition curve) in series [6] came to 50 nM.
In turn, `CC(C)Oc1nc(C(=O)NCc2ccc(S(C)(=O)=O)cc2)cc(O)c1C#N` yielded a concentration at 1.5 h in series [1] of 39900 ng/mL. Also, the Activity in series [3] is given as less than 15%. Also, in series [6], the IC50 was greater than 10000 nM.
As to `CS(=O)(=O)c1ccc(CNC(=O)c2cc(N)c(C#N)c(OCC3CC3)n2)cc1`, in series [1], the concentration at 1.5 h turned out to be 8200 ng/mL. Further, the Activity in series [3] is recorded as 24%.
As to `CC(C)Oc1nc(C(=O)N(C)Cc2ccc(S(C)(=O)=O)cc2)cc(N)c1C#N`, the concentration at 1.5 h in series [1] came out at 23600 ng/mL. In addition, the Activity came to 41% in series [2] and 46% in series [5]. The compound also came in with an IC50 in series [6] of 6400 nM.
Take `CCOc1nc(C(=O)NCc2ccc(S(=O)(=O)c3ccccc3)cc2)cc(N)c1C#N`: the Activity came out at 24% in series [3] and 11% in series [4]. This compound showed an IC50 in series [6] of 130 nM.
On to `CCCn1c(C2CCNCC2)nc(-c2ccc(Cl)c(Cl)c2)c1-c1ccnc(NC2CCCCC2)n1`, for which the concentration at 1.5 h in series [1] stood at 9000 ng/mL. The results for the Activity in series [3] and in series [4] were 30% and 22%, respectively.
In series [1], `CCOc1nc(C(=O)NCc2ccc(S(C)(=O)=O)cc2)cc(N)c1C#N` had a concentration at 1.5 h of 19300 ng/mL. The Activity is reported as less than 15% in series [2], 41% in series [3], less than 15% in series [4] and 25% in series [5].
Regarding `CCOc1nc(C(=O)NCc2cnccc2Cl)cc(N)c1C#N`, the figures for the Activity in series [2] and in series [3] were less than -15% and 23%, respectively. For the same compound, in series [6], the IC50 is 30 nM.
Regarding `CS(=O)(=O)c1ccc(CNC(=O)c2cc(N)c(C#N)c(-c3ccsc3)n2)cc1`, in series [3], the Activity came out at 23%.
Regarding `COc1cc[nH]c1/C=C1\C(=O)Nc2cccc(C#CC(O)c3ccc(OCCCN(C)C)cc3)c21` (stereo not drawn), the results for the Activity in series [2], in series [3] and in series [4] were -20%, 23% and 11%, respectively. Inhibition in series [6] was half-maximal at 34 nM (IC50).
Take `CCOc1nc(C(=O)NCCNc2ccc([N+](=O)[O-])cn2)cc(N)c1C#N`: the Activity in series [2] is 12%; in series [3] it was 20%. Moreover, the IC50 in series [6] turned out to be 61 nM.
In series [1], `CS(=O)(=O)c1ccc(CNC(=O)c2cc(N)c(C#N)c(NC3CCCC3)n2)cc1` returned a concentration at 1.5 h of 10500 ng/mL. Moreover, the Activity in series [2] came to 13%; in series [3] it was 18%; in series [4], 6%.

The values above are taken from ChEMBL document CHEMBL1138387, “Hemodynamic effects of potent and selective JNK inhibitors in anesthetized rats: implication for targeting protein kinases in metabolic diseases” (Bioorg Med Chem Lett, 2007).
